molecular target: Cholinesterase (Homo sapiens, UniProt P06276); test: Inhibition of human serum BChE using butyrylthiocholine iodide as substrate preincubated for 20 mins followed by substrate addition and measured after 2 mins by DTNB-reagent based Ellman's method; conditions: not given
In short: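 hBChE at 0.015 units/mL with DTNB in phosphate buffer pH 8.0, preincubated 20 min at room temperature with at least six concentrations (10⁻⁴−10⁻⁹). Butyrylthiocholine iodide (0.075 M solution) added; A412 read after 2 min at 25 °C. IC50 from % activity vs log concentration; triplicates in at least three runs.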

Chain of Cholinesterase (Homo sapiens, UniProt P06276) (P06276 whole entry): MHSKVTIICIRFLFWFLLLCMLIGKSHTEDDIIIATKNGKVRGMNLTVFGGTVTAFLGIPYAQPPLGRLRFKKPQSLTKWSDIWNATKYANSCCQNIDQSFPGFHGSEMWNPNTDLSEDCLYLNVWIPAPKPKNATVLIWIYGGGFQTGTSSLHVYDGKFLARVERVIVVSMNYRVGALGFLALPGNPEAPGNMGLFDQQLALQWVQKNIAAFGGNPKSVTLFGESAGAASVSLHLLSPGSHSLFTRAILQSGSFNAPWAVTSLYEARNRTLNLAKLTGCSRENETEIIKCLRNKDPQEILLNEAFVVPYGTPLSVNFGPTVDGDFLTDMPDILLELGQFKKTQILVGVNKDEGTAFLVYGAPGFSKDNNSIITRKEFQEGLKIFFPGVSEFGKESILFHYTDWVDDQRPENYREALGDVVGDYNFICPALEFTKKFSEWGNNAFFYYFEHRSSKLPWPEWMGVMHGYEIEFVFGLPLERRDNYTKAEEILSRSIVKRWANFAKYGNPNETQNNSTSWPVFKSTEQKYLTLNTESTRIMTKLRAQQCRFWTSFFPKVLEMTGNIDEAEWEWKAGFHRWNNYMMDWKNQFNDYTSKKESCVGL

SMILES | IC50 [nM]
Nc1nonc1-c1nc2ccccc2n1CC(=O)Nc1ccc([N+](=O)[O-])cc1 | 80
Nc1nonc1-c1nc2ccccc2n1CC(=O)Nc1cccc(Br)c1 | 212
COC(=O)c1cccc(NC(=O)Cn2c(-c3nonc3N)nc3ccccc32)c1 | 180
Nc1nonc1-c1nc2ccccc2n1CC(=O)Nc1ccnc2ccccc12 | 212
N#Cc1cccc(NC(=O)Cn2c(-c3nonc3N)nc3ccccc32)c1 | 250
Nc1nonc1-c1nc2ccccc2n1CC(=O)Nc1cccc(Cl)c1 | 128

molecular target: Cholinesterase (Equus caballus, UniProt P81908); test: Inhibition of equine serum BChE using butyrylthiocholine iodide as substrate preincubated for 5 mins followed by substrate addition and measured after 2 mins by DTNB-reagent based Ellman's method; conditions: not given
Sequence (P81908 whole entry): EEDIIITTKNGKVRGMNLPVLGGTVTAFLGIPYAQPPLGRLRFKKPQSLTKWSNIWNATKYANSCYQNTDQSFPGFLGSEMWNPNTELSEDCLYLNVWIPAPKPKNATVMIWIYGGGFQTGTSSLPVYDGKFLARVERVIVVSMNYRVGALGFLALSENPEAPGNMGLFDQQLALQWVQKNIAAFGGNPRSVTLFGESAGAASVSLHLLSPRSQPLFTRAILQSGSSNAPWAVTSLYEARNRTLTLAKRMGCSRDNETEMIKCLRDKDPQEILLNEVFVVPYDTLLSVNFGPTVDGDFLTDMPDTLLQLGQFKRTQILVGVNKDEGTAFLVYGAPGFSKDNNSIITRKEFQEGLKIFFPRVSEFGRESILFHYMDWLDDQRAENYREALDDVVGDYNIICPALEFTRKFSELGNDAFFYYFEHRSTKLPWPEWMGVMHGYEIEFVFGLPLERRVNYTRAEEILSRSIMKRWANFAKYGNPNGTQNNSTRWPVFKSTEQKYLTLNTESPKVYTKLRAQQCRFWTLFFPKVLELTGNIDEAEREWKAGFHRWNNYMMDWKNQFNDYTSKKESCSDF

SMILES | IC50 [nM]
Cc1cc2nc(-c3nonc3N)n(CC(=O)Nc3ccc4ncccc4c3)c2cc1C | 11300
Cc1ccc(NC(=O)Cn2c(-c3nonc3N)nc3ccccc32)cc1 | 10300
Cc1cccc(NC(=O)Cn2c(-c3nonc3N)nc3ccccc32)c1C | 326
Nc1nonc1-c1nc2ccccc2n1CCC(=O)Nc1ccc2ncccc2c1 | 253
Nc1nonc1-c1nc2ccccc2n1CC(=O)Nc1ccc([N+](=O)[O-])cc1 | 30
Nc1nonc1-c1nc2ccccc2n1CC(=O)Nc1cccc(Br)c1 | 83
COC(=O)c1ccc(NC(=O)Cn2c(-c3nonc3N)nc3ccccc32)cc1 | 5380
CC(=O)Nc1cccc(NC(=O)Cn2c(-c3nonc3N)nc3ccccc32)c1 | 1130
COC(=O)c1cccc(NC(=O)Cn2c(-c3nonc3N)nc3ccccc32)c1 | 27
Nc1nonc1-c1nc2ccccc2n1CC(=O)Nc1ccccc1F | 124
Nc1nonc1-c1nc2ccccc2n1CC(=O)Nc1ccc2ncccc2c1 | 705
Nc1nonc1-c1nc2ccccc2n1CC(=O)Nc1ccnc2ccccc12 | 51
CC(=O)c1cccc(NC(=O)Cn2c(-c3nonc3N)nc3ccccc32)c1 | 191
Nc1nonc1-c1nc2ccccc2n1CC(=O)Nc1ccccc1Cl | 2730
COc1cc(NC(=O)Cn2c(-c3nonc3N)nc3ccccc32)cc(OC)c1OC | 6640
Nc1nonc1-c1nc2ccccc2n1CC(=O)Nc1ccc2c(c1)OCO2 | 2210
CC(=O)Nc1ccc(NC(=O)Cn2c(-c3nonc3N)nc3ccccc32)cc1 | 6540
Nc1nonc1-c1nc2ccccc2n1CC(=O)Nc1ccccc1 | 2960
CC(=O)c1ccc(NC(=O)Cn2c(-c3nonc3N)nc3ccccc32)cc1 | 2270
Nc1nonc1-c1nc2ccccc2n1CC(=O)Nc1cccc(F)c1F | 270
N#Cc1cccc(NC(=O)Cn2c(-c3nonc3N)nc3ccccc32)c1 | 51
COc1cccc(NC(=O)Cn2c(-c3nonc3N)nc3ccccc32)c1 | 1710
Nc1nonc1-c1nc2ccccc2n1CC(=O)Nc1cccc2ncccc12 | 920
Nc1nonc1-c1nc2ccccc2n1CC(=O)Nc1cccc(Cl)c1 | 33
Nc1nonc1-c1nc2ccccc2n1CC(=O)Nc1cccc(F)c1 | 1040
Cc1cc2nc(-c3nonc3N)n(CC(=O)Nc3cccc4ccccc34)c2cc1C | 108
Cc1cccc(NC(=O)Cn2c(-c3nonc3N)nc3ccccc32)c1 | 236
Cc1cc2nc(-c3nonc3N)n(CC(=O)Nc3cnc4ccccc4c3)c2cc1C | 28500
Nc1nonc1-c1nc2ccccc2n1CC(=O)Nc1ccc2ccccc2n1 | 507
Nc1nonc1-c1nc2ccccc2n1CC(=O)Nc1ccc2ccccc2c1 | 352000

molecular target: Cholinesterase (Equus caballus) (UniProt P81908); test: Inhibition of equine serum BChE at 10 uM using butyrylthiocholine iodide as substrate preincubated for 5 mins followed by substrate addition and measured after 2 mins by DTNB-reagent based Ellman's method relative to control; conditions: time 7.0 min
In short: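 Ellman method with equine BChE at 2.5 units/mL in pH 8.0 phosphate buffer with DTNB. Preincubation 5 min at room temperature, then butyrylthiocholine iodide (0.075 M solution) added; absorbance at 412 nm after 2 min. Ethanol sample gives 100% activity. Triplicates, at least three runs.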

Chain of Cholinesterase (Equus caballus) (P81908 whole entry): as above

SMILES | inhibition [%]
Nc1nonc1-c1nc2ccccc2n1CC(=O)Nc1ccc(Br)cc1 | < 50
O=C(Cn1c(-c2ccoc2)nc2ccccc21)Nc1ccc2ncccc2c1 | < 50
Nc1nonc1-c1nc2ccccc2n1CCCCC(=O)Nc1ccc2ncccc2c1 | < 50
Nc1nonc1-c1nc2ccccc2n1CC(=O)Nc1ccc(Cl)cc1 | < 50
Nc1ccc(NC(=O)Cn2c(-c3nonc3N)nc3ccccc32)cc1 | < 50
O=C(Cn1c(-c2ccccc2[N+](=O)[O-])nc2ccccc21)Nc1ccc2ncccc2c1 | < 50
COc1ccc(NC(=O)Cn2c(-c3nonc3N)nc3ccccc32)cc1 | < 50
Nc1nonc1-c1nc2ccccc2n1CC(=O)Nc1ccc(-c2ccccc2)cc1 | < 50
Nc1ccccc1-c1nc2ccccc2n1CC(=O)Nc1ccc2ncccc2c1 | < 50
O=C(Cn1c(-c2ccccc2)nc2ccccc21)Nc1ccc2ncccc2c1 | < 50

test system: not listed separately; test: Toxicity in ICR mouse assessed as increase in body weight administered for 14 days and measured daily; conditions: in vivo, 15 mg/kg, 336 h

SMILES | Activity
COc1cc2c(cc1OC)C(=O)C(CC1CCN(Cc3ccccc3)CC1)C2 (configuration not stated) [DONEPEZIL] | Toxic

— ChEMBL document CHEMBL5038583, “Highly Potent and Selective Butyrylcholinesterase Inhibitors for Cognitive Improvement and Neuroprotection” (J Med Chem, 2021)
